We go through 28 compounds from ChEMBL document CHEMBL1124244, “Design and synthesis of a series of combined vasodilator/beta-adrenoceptor antagonists based on 6-arylpyridazinones” (1988).

In test [1] the test system is Rattus norvegicus. The test can be described thus: Dose required to produce a fall in blood pressure of 40 mmHg in the anesthetized rat. It counts as functional. A digest of the protocol: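 Anesthetized normotensive rats dosed by intravenous injection. ED40 (μmol kg⁻¹) is dose lowering blood pressure by 40 mmHg, taken from a dose-response curve. At least three animals, minimum three doses; 95% confidence intervals via Fieller's theorem.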

Test [2] addresses Adrenergic receptor beta (Homo sapiens) (UniProt P08588+P07550+P13945). The test can be described thus: Intrinsic Sympathomimetic Activity (ISA) determined from the ratio of the maximal compound and isoprenaline induced tachycardia in anesthetized ganglion blocked cats following intravenous administration. Particulars: Felis catus; target entry is the homologue from another species. Format: functional, organism-based. The method in brief:
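Ganglion-blocked (pempidine 5 mg kg⁻¹ iv) anesthetized cats at 37 °C; heart rate from blood pressure pulse. Full isoprenaline dose-response (0.01–10 μg kg⁻¹) obtained first. Cannula washed with saline, then cumulative iv dose-response to compound in 50% PEG 400, raised until maximal heart-rate increase. ISA is the ratio of maximal compound-induced to isoprenaline-induced tachycardia.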

The target of test [3] is Beta-1 adrenergic receptor (Homo sapiens) (UniProt P08588). The settings on record: Felis catus.
Test [4] deals with Rattus norvegicus. As to the kind of experiment: Dose required to produce a 50% increase in blood flow to the autoperfused hindquarters of the anesthetized rat. It counts as functional. A digest of the protocol: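 Anesthetized normotensive rats with autoperfused hindquarters. Intravenous bolus doses. ED50 (μmol kg⁻¹) is dose giving 50% increase in hindquarter blood flow, read from a dose-response curve. At least three animals at a minimum of three doses; 95% confidence intervals by Fieller's theorem.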

Test [5] relates to Felis catus. As to the kind of experiment: Intrinsic Sympathomimetic Activity(ISA) determined from the ratio of the maximal compound and isoprenaline induced tachycardia in anesthetized ganglion blocked cats following intravenous administration. Format: functional. The method in brief:
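Anaesthetised cats; cephalic vein cannulated; rectal temperature held at 37 °C. Ganglion block with pempidine 5 mg kg⁻¹ iv, then waited for BP and heart rate to stabilise. Heart rate taken from the BP pulse. Isoprenaline tachycardia curve run at 0.01–10 μg kg⁻¹ iv, then a cumulative compound curve in 50% PEG 400, raised to maximal tachycardia. ISA = maximal compound/isoprenaline tachycardia ratio.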

In test [6] the test system is Felis catus. The test can be described thus: Beta-1-adrenoceptor antagonsim of compound expressed as inhibition of isoprenaline-induced tachycardia in the ganglion-blocked anesthetized cat at 10 uM/Kg dose. Format: functional.
Test [7] deals with Beta-1 adrenergic receptor (Homo sapiens) (UniProt P08588). The test can be described thus: Beta-1 adrenergic receptor antagonsim of compound expressed as inhibition of isoprenaline-induced tachycardia in the ganglion-blocked anesthetized cat. Particulars: Felis catus. It counts as functional. The method in brief:
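Ganglion-blocked anesthetized cats (pempidine 5 mg kg⁻¹ iv, left to stabilize; rectal temperature held at 37 °C; heart rate from blood pressure pulse). Compounds given iv via cephalic vein. ID50 is dose for 50% inhibition of standard isoprenaline-induced tachycardia. Percent inhibition logit-transformed; ≥3 animals, ≥3 doses; 95% confidence limits by Fieller's theorem.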

Chain of Beta-1 adrenergic receptor (Homo sapiens) (P08588 whole entry, looked up, the tested form may be a part): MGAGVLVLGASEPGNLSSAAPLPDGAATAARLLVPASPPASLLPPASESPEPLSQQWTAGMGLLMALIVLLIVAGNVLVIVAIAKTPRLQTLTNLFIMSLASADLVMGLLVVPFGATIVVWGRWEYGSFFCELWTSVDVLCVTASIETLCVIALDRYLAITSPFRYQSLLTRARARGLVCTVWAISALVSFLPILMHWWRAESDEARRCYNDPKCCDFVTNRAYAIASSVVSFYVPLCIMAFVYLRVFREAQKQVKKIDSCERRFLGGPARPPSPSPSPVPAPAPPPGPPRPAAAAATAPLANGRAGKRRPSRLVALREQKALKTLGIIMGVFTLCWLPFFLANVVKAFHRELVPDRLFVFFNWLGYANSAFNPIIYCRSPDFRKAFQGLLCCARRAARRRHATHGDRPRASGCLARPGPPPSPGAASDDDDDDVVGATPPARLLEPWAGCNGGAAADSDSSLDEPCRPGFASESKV

Regarding `COc1ccccc1OCC(O)CNCCC(=O)Nc1ccc(C2=NNC(=O)CC2)cc1` (stereo unspecified), the ED40 in the test on Rattus norvegicus [1] amounted to 11 µM/kg. Moreover, in test [2], the ISA is 0.6. Moreover, the ID50 in test [3] was found to be 0.7 µmol/kg. Also, in the test on Rattus norvegicus [4], the 50% effect level (ED50) was put at a dose of 4.3 µmol/kg.
In the test on Rattus norvegicus [1], `CC1CC(=O)NN=C1c1ccc(NC(=O)CNCC(O)COc2ccccc2C#N)cc1` (stereo unspecified) gave an ED40 of 2 µM/kg. In test [2], the ISA was 0.53. In addition, the ID50 in test [3] was greater than 8 µmol/kg. In the test on Rattus norvegicus [4], it took a dose of 0.9 µmol/kg to reach the 50% effect level (ED50).
Take `Nc1ccc(-c2ccc(O)nn2)cc1`: the ED40 with Rattus norvegicus [1] amounted to 1 µM/kg. It took a dose of 20 µmol/kg to reach the 50% effect level with Rattus norvegicus [4] (ED50).
Turning to `CC(C)(C)NCC(O)COc1ccccc1-c1ccc(NN)nn1` (stereo unspecified) [PRIZIDILOL], in the test with Rattus norvegicus [1], the ED40 amounted to 14 µM/kg. In addition, the ISA in test [2] is 0.2. Besides, the ID50 in test [3] was 0.06 µmol/kg. For the same compound, the 50% effect level in the test with Rattus norvegicus [4] (ED50) was put at a dose of 10 µmol/kg.
`Cc1ccccc1OCC(O)CNCCC(=O)Nc1ccc(C2=NNC(=O)CC2C)cc1` (stereo unspecified) showed an ED40 with Rattus norvegicus [1] of 0.5 µM/kg. The ISA in test [2] is 0.59. In addition, the ED50 in the test with Rattus norvegicus [4] is 2 µmol/kg.
On to `Br.CC1CC(=O)NN=C1c1ccc(NC(=O)CCNCC(O)COc2ccccc2)cc1` (stereo unspecified), for which the ED40 in the test on Rattus norvegicus [1] is 0.6 µM/kg. Further, in test [2], the ISA was 0.86. Further, in the test on Rattus norvegicus [4], it took a dose of 1.5 µmol/kg to reach the 50% effect level (ED50).
Consider `CC1CC(=O)NN=C1c1ccc(NC(=O)CCNCC(O)COc2ccccc2C#N)cc1` (stereo unspecified), for which the ED40 with Rattus norvegicus [1] was determined as 1 µM/kg. The ISA in test [2] came to 0.63. The same compound came in with an ED50 in the test with Rattus norvegicus [4] of 2.3 µmol/kg.
In the test on Rattus norvegicus [1], `CC(=O)Nc1ccc(C2=NNC(=O)CC2C)cc1` (stereo unspecified) displayed an ED40 of 0.18 µM/kg. This compound also registered an ED50 in the test on Rattus norvegicus [4] of 0.1 µmol/kg.
For the compound `CC1CC(=O)NN=C1c1ccc(NC(=O)CCNCC(O)COc2ccc(CCOCC3CC3)cc2)cc1` (stereo unspecified), the ED40 in the test with Rattus norvegicus [1] amounted to 2.4 µM/kg. Moreover, the ISA in test [2] turned out to be 0.05. Further, the ID50 in test [3] is 1 µmol/kg. In the test on Rattus norvegicus [4], this compound gave an ED50 of 1.6 µmol/kg.
Take `CC1CC(=O)NN=C1c1ccc(NC(=O)CCNCC(O)COc2cccc3[nH]ccc23)cc1.Cl` (stereo unspecified): the ED40 in the test on Rattus norvegicus [1] is 2.9 µM/kg. Also, the ISA in test [2] stood at 0.46. The compound also returned an ID50 in test [3] of 0.09 µmol/kg. In addition, the ED50 in the test with Rattus norvegicus [4] stood at 4.4 µmol/kg.
On to `N#Cc1ccccc1OCC(O)CNCCC(=O)Nc1ccc(C2=NNC(=O)CC2)cc1` (stereo unspecified), for which, in the test with Rattus norvegicus [1], the ED40 was determined as 3.5 µM/kg. In test [3], this compound gave an ID50 greater than 1 µmol/kg. This compound also registered an ED50 in the test on Rattus norvegicus [4] of 1.7 µmol/kg.
Regarding `CC(C)NCC(O)COc1cccc2[nH]ccc12` (stereo unspecified) [PINDOLOL], the ISA with Felis catus [5] is recorded as 0.7.
`CC1CC(=O)NN=C1c1ccc(NC(=O)CCNCC(O)COc2ccccc2N2CCOCC2)cc1` (stereo unspecified): the ED40 in the test with Rattus norvegicus [1] was determined as 3.6 µM/kg. In test [2], the ISA worked out at 0.24. For the same compound, the ID50 in test [3] stood at 0.5 µmol/kg. For the same compound, in the test on Rattus norvegicus [4], the ED50 came to 1.8 µmol/kg.
In the test on Rattus norvegicus [1], `CC(=O)Nc1ccc(C2=NNC(=O)CC2)cc1` displayed an ED40 of 1 µM/kg. Further, the 50% effect level in the test with Rattus norvegicus [4] (ED50) was put at a dose of 4 µmol/kg.
In turn, `COc1ccccc1OCC(O)CNCC(=O)Nc1ccc(C2=NNC(=O)CC2C)cc1` (stereo unspecified) returned an ED40 in the test with Rattus norvegicus [1] of less than 4 µM/kg. Further, the ISA in test [2] was 0.37. This compound also displayed an ID50 in test [3] of 2.6 µmol/kg. Moreover, in the test on Rattus norvegicus [4], the ED50 turned out to be 3 µmol/kg.
In the test with Rattus norvegicus [1], `O=C1CCC(c2ccc(NC(=O)CNCC(O)COc3cccc4ccccc34)cc2)=NN1` (stereo unspecified) showed an ED40 of 28 µM/kg. Also, the ISA in test [2] came to 0.1. In the test with Felis catus [6], this compound had an Inhibition of 30%. In the test with Rattus norvegicus [4], this compound showed an ED50 of 1.4 µmol/kg.
Regarding `COCCc1ccc(OCC(O)CNCCC(=O)Nc2ccc(C3=NNC(=O)CC3C)cc2)cc1` (stereo unspecified), in the test on Rattus norvegicus [1], the ED40 was found to be 3 µM/kg. In test [2], the ISA turned out to be 0.04. The ID50 in test [3] stood at 2 µmol/kg. For the same compound, the ED50 in the test with Rattus norvegicus [4] was 6 µmol/kg.
`COc1ccccc1OCC(O)CNCC(=O)Nc1ccc(C2=NNC(=O)CC2)cc1` (stereo unspecified) yielded an ED40 with Rattus norvegicus [1] of 11.5 µM/kg. Besides, in test [2], the ISA was 0.42. Further, the ID50 in test [3] was found to be 10 µmol/kg. The ED50 in the test with Rattus norvegicus [4] was 4.6 µmol/kg.
As for `Cc1ccccc1OCC(O)CNCC(=O)Nc1ccc(C2=NNC(=O)CC2C)cc1` (stereo unspecified), the ED40 with Rattus norvegicus [1] was less than 2 µM/kg. The compound further showed an ID50 in test [3] greater than 5 µmol/kg. The compound also gave an ED50 in the test with Rattus norvegicus [4] of 2.7 µmol/kg.
Take `C=CCOc1ccccc1OCC(O)CNC(C)C` (stereo unspecified): the ISA in test [2] is 0.2. Moreover, the ID50 in test [3] was 0.04 µmol/kg.
Take `NNc1nncc2ccccc12` [HYDRALAZINE]: the ED40 in the test on Rattus norvegicus [1] turned out to be 1 µM/kg. This compound also registered an ED50 with Rattus norvegicus [4] of 0.6 µmol/kg.
Turning to `COc1ccccc1OCC(O)CNCCC(=O)Nc1ccc(C2=NNC(=O)CC2C)cc1` (stereo unspecified), the ED40 in the test with Rattus norvegicus [1] came to 2 µM/kg. In addition, in test [2], the ISA was 0.48. The ID50 in test [3] was 0.7 µmol/kg. In the test on Rattus norvegicus [4], this compound showed an ED50 of 3 µmol/kg.
`Cc1ccccc1OCC(O)CNCCC(=O)Nc1ccc(C2=NNC(=O)CC2)cc1` (stereo unspecified): the ED40 in the test on Rattus norvegicus [1] turned out to be 9.4 µM/kg. The ISA in test [2] worked out at 0.14. This compound gave an ID50 in test [3] of 1.4 µmol/kg. Also, in the test on Rattus norvegicus [4], the ED50 was 6 µmol/kg.
Take `Cc1ccccc1OCC(O)CNCC(=O)Nc1ccc(C2=NNC(=O)CC2)cc1` (stereo unspecified): the ID50 in test [7] is 9 µmol/kg. The ED40 with Rattus norvegicus [1] was 6 µM/kg. Moreover, in test [2], the ISA worked out at 0.55. The ED50 in the test on Rattus norvegicus [4] turned out to be 2 µmol/kg.
In turn, `CC1CC(=O)NN=C1c1ccc(NC(=O)CCN)cc1` (stereo unspecified) had an ED40 in the test with Rattus norvegicus [1] of 0.2 µM/kg. The compound also gave an ED50 with Rattus norvegicus [4] of 0.2 µmol/kg.
With `CC1CC(=O)NN=C1c1ccc(NC(=O)CCNCC(O)COc2ccccc2S(C)(=O)=O)cc1.Cl` (stereo unspecified), the ED40 with Rattus norvegicus [1] was 3.9 µM/kg. Besides, the ISA in test [2] is less than 0.3. Moreover, the ID50 in test [3] is 4 µmol/kg. This compound registered an ED50 with Rattus norvegicus [4] of 2.4 µmol/kg.
In the case of `Cc1cccc(OCC(O)CNCCC(=O)Nc2ccc(C3=NNC(=O)CC3C)cc2)c1C` (stereo unspecified), in the test with Rattus norvegicus [1], the ED40 worked out at 2.5 µM/kg. Moreover, the ISA in test [2] turned out to be 0.14. In test [3], this compound showed an ID50 of 0.6 µmol/kg. The same compound displayed an ED50 in the test with Rattus norvegicus [4] of 2.4 µmol/kg.
For the compound `N#Cc1ccccc1OCC(O)CNCC(=O)Nc1ccc(C2=NNC(=O)CC2)cc1` (stereo unspecified), in the test with Rattus norvegicus [1], the ED40 was 30 µM/kg. For the same compound, in test [2], the ISA was 0.55. This compound gave an ED50 with Rattus norvegicus [4] of 14 µmol/kg.
